# Data published in ChEMBL document CHEMBL1152689, “Synthesis, tautomerism, and antimicrobial, anti-HCV, anti-SSPE, antioxidant, and antitumor activities of arylazobenzosuberones” (Bioorg Med Chem, 2009).
# The source made the active and inactive calls. No cut-off for these calls is given here.
# Key:
# [1] = system: Measles morbillivirus; test: Antiviral activity against Measles virus infected in intracranially dosed hamster assessed as inhibition of subacute sclerosing panencephalitis; assay type: functional
# How it was run: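 Hamsters under ether anesthesia injected intracranially, into the subarachnoid space at 2 mm depth, at 5, 10 and 20 mg/kg/day for 10 days. Four animals per group sacrificed on days 1–20. Brains homogenized in PBS and centrifuged, supernatant deproteinized with ethanol, then MIC in brain tissue determined by HPLC and bioassay.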
# [2] = system: Staphylococcus aureus; test: Antimicrobial activity against Staphylococcus aureus at 5 ug/mL by agar diffusion method; assay type: functional; details: read-out: IZ
# [3] = system: Pseudomonas aeruginosa; test: Antimicrobial activity against Pseudomonas aeruginosa at 2.5 ug/mL by agar diffusion method; assay type: functional; details: read-out: IZ
# [4] = system: Syncephalastrum racemosum; test: Antimicrobial activity against Syncephalastrum racemosum at 1.25 ug/mL by agar diffusion method; assay type: functional; details: read-out: IZ
# [5] = system: Pseudomonas aeruginosa; test: Antimicrobial activity against Pseudomonas aeruginosa at 1.25 ug/mL by agar diffusion method; assay type: functional; details: read-out: IZ
# [6] = system: Candida albicans; test: Antimicrobial activity against Candida albicans at 1.25 ug/mL by agar diffusion method; assay type: functional; details: read-out: IZ
# [7] = system: Aspergillus fumigatus; test: Antimicrobial activity against Aspergillus fumigatus at 2.5 ug/mL by agar diffusion method; assay type: functional; details: read-out: IZ
# [8] = system: Staphylococcus aureus; test: Antimicrobial activity against Staphylococcus aureus at 2.5 ug/mL by agar diffusion method; assay type: functional; details: read-out: IZ
# [9] = system: Bacillus subtilis; test: Antimicrobial activity against Bacillus subtilis at 5 ug/mL by agar diffusion method; assay type: functional; details: read-out: IZ
# [10] = system: Escherichia coli; test: Antimicrobial activity against Escherichia coli at 1.25 ug/mL by agar diffusion method; assay type: functional; details: read-out: IZ
# [11] = system: Radical scavenging activity; test: Antioxidant activity assessed as DPPH free radical scavenging activity by measuring reduction in DPPH absorbance by ELISA relative to untreated control; assay type: functional; set-up: concentration or dose not given beside the values
# How it was run: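 Test compounds dissolved in DMSO, ascorbic acid standard in water, both serially diluted. 10 µl sample added to 90 µl of 100 µM DPPH in methanol and kept in the dark at 37 °C for 30 min. Absorbance read at 515 nm. Blank is DMSO plus DPPH. % reduction = (A_B − A_A)/A_B × 100. Run in triplicate.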
# [12] = system: Candida albicans; test: Antimicrobial activity against Candida albicans at 2.5 ug/mL by agar diffusion method; assay type: functional; details: read-out: IZ
# [13] = biological target: DNA topoisomerase 2-alpha (Mus musculus) (UniProt Q01320); test: Inhibition of topoisomerase 2 from mouse P388 cells assessed as relaxation of pBR322 DNA by agarose gel electrophoresis relative to etoposide; assay type: cell-based
# How it was run: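 Topoisomerase II purified from P388 cells. One unit relaxes 0.125 µg supercoiled pBR322 DNA, incubated with or without inhibitor at 30 °C for 1 h in 50 mM Tris-HCl pH 8.0, 100 mM KCl, 10 mM MgCl2, 0.5 mM DTT, 1 mM ATP and 30 µg/ml BSA. Products run on 0.7% agarose in TBE, stained with ethidium bromide and imaged under UV.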
# [14] = system: Hepatitis C virus; test: Antiviral activity against HCV by cell based replicon assay; assay type: functional, Hepacivirus hominis
# How it was run: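 HCV replicon cells plated at 1×10^4 per well. Next day incubated at 37 °C with serially diluted compound in DMEM with 2% FBS and 0.5% DMSO. HCV RNA copy number measured by quantitative RT-PCR on total cellular RNA. Each point is the average of five replicates. Cytotoxicity measured by MTS in parallel.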
# [15] = system: Aspergillus fumigatus; test: Antimicrobial activity against Aspergillus fumigatus at 5 ug/mL by agar diffusion method; assay type: functional; details: read-out: IZ
# [16] = system: Penicillium italicum; test: Antimicrobial activity against Penicillium italicum at 5 ug/mL by agar diffusion method; assay type: functional; details: read-out: IZ
# [17] = system: Penicillium italicum; test: Antimicrobial activity against Penicillium italicum at 1.25 ug/mL by agar diffusion method; assay type: functional; details: read-out: IZ
# [18] = system: Syncephalastrum racemosum; test: Antimicrobial activity against Syncephalastrum racemosum at 2.5 ug/mL by agar diffusion method; assay type: functional; details: read-out: IZ
# [19] = biological target: T1, DNA topoisomerase 1 (Homo sapiens) (UniProt P11387); test: Inhibition of topoisomerase 1 relative to etoposide
# T1 sequence (whole entry): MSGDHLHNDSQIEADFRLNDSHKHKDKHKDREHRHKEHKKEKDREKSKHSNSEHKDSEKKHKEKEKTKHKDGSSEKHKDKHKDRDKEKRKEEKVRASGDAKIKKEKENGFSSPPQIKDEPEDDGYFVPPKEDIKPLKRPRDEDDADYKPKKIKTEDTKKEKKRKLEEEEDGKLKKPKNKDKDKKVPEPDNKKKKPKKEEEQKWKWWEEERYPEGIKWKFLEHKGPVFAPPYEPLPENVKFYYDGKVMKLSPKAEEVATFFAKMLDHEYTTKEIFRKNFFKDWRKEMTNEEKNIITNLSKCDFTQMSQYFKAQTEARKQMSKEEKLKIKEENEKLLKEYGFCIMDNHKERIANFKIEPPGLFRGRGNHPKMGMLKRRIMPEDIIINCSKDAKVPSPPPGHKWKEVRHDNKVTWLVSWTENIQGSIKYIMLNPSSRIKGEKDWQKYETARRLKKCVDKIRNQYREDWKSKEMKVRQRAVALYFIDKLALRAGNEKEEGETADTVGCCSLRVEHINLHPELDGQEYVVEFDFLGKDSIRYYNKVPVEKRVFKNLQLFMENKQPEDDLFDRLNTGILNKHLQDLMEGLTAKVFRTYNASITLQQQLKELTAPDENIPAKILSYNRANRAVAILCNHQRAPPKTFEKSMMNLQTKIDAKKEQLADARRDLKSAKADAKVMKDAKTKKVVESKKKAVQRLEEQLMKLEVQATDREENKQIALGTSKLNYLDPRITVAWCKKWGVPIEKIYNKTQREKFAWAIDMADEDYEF
# [20] = system: Aspergillus fumigatus; test: Antimicrobial activity against Aspergillus fumigatus at 1.25 ug/mL by agar diffusion method; assay type: functional; details: read-out: IZ
# [21] = system: Penicillium italicum; test: Antimicrobial activity against Penicillium italicum at 2.5 ug/mL by agar diffusion method; assay type: functional; details: read-out: IZ
# [22] = system: Candida albicans; test: Antimicrobial activity against Candida albicans by agar diffusion method; assay type: functional
# How it was run: (§1)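 Agar diffusion on plates against bacteria and fungi. MIC taken as the lowest concentration giving no visible growth on the plate.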
# [23] = system: Bacillus subtilis; test: Antimicrobial activity against Bacillus subtilis by agar diffusion method; assay type: functional; how it was run: as §1
# [24] = system: Pseudomonas aeruginosa; test: Antimicrobial activity against Pseudomonas aeruginosa at 5 ug/mL by agar diffusion method; assay type: functional; details: read-out: IZ
# [25] = system: Escherichia coli; test: Antimicrobial activity against Escherichia coli at 2.5 ug/mL by agar diffusion method; assay type: functional; details: read-out: IZ
# [26] = system: Bacillus subtilis; test: Antimicrobial activity against Bacillus subtilis at 1.25 ug/mL by agar diffusion method; assay type: functional; details: read-out: IZ
# [27] = system: Candida albicans; test: Antimicrobial activity against Candida albicans at 5 ug/mL by agar diffusion method; assay type: functional; details: read-out: IZ
# [28] = system: MC-38; test: Antitumor activity against mouse Colon 38 cells implanted in iv dosed C57BL/6 mouse administered as single dose; assay type: functional, organism-based
# How it was run: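 Female C57BL/6 mice, 6 weeks old, given about 30 mg Colon 38 tumor tissue s.c. in the flank. Randomized into groups of n = 5 when tumors reached about 300 mm3 (day 1). Compound in 5% glucose given as a single iv tail-vein dose on day 1; controls received 5% glucose. Tumor volume = (length × width²)/2 and body weight tracked.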
# [29] = system: Staphylococcus aureus; test: Antimicrobial activity against Staphylococcus aureus by agar diffusion method; assay type: functional; how it was run: as §1
# [30] = system: Staphylococcus aureus; test: Antimicrobial activity against Staphylococcus aureus at 1.25 ug/mL by agar diffusion method; assay type: functional; details: read-out: IZ
# [31] = system: Syncephalastrum racemosum; test: Antimicrobial activity against Syncephalastrum racemosum at 5 ug/mL by agar diffusion method; assay type: functional; details: read-out: IZ
# [32] = system: Aspergillus fumigatus; test: Antimicrobial activity against Aspergillus fumigatus by agar diffusion method; assay type: functional; how it was run: as §1
# [33] = system: Bacillus subtilis; test: Antimicrobial activity against Bacillus subtilis at 2.5 ug/mL by agar diffusion method; assay type: functional; details: read-out: IZ
# [34] = system: Escherichia coli; test: Antimicrobial activity against Escherichia coli at 5 ug/mL by agar diffusion method; assay type: functional; details: read-out: IZ
# [35] = Antioxidant activity assessed as inhibition of peroxynitrite-mediated 3-nitrotyrosine formation by HPLC; assay type: functional
# How it was run: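 Tyrosine and peroxynitrite, each 100 µM, reacted with compound at 0–300 µM in 100 mM phosphate buffer pH 7.4 at 37 °C for 15 min. Peroxynitrite made from acidified H2O2 plus KNO2, quenched with NaOH, and kept on ice no longer than 30 min before use.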
# [36] = system: Syncephalastrum racemosum; test: Antimicrobial activity against Syncephalastrum racemosum by agar diffusion method; assay type: functional; how it was run: as §1
# DNA topoisomerase 2-alpha (Mus musculus), sequence (Q01320 whole entry): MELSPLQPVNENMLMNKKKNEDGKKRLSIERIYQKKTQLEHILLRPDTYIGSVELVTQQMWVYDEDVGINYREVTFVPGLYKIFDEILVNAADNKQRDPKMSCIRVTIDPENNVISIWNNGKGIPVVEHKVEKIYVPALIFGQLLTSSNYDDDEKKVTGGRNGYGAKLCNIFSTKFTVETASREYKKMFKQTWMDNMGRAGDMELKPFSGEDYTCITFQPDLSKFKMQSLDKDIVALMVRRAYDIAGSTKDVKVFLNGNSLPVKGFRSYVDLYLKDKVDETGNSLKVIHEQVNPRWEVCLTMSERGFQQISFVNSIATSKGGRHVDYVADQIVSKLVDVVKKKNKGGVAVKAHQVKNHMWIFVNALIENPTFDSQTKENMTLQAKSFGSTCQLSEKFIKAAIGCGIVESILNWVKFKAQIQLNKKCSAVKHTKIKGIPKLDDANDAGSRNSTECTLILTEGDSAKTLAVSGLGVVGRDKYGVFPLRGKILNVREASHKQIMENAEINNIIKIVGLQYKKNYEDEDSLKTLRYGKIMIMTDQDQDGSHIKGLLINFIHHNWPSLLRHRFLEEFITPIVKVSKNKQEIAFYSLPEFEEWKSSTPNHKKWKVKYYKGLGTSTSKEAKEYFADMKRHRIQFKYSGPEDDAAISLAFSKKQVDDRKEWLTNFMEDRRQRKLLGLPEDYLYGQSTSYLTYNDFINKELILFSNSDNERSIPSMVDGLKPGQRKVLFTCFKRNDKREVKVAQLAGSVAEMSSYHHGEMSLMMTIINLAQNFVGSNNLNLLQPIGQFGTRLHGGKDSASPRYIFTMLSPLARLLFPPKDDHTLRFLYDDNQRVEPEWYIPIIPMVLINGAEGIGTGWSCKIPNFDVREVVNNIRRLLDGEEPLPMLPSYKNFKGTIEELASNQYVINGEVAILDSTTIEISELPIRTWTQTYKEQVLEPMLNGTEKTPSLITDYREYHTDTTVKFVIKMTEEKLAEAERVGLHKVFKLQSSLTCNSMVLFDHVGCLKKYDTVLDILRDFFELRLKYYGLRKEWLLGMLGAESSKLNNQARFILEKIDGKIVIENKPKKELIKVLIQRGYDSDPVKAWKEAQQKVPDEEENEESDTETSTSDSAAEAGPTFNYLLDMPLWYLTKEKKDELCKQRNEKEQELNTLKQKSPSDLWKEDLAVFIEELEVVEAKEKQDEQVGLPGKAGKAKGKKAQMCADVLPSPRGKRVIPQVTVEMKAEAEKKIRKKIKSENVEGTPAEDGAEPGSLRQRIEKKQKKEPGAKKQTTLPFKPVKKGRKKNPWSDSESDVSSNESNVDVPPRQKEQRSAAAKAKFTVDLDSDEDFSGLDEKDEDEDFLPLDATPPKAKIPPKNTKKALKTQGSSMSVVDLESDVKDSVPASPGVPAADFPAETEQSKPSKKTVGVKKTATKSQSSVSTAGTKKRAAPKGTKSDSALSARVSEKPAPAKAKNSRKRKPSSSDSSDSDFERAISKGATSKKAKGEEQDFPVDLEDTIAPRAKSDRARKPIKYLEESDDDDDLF
smiles,measurement,setting,value
Cc1ccc(N/N=C2\CCCc3ccccc3C2=O)cc1,MIC,[1],7.06 µg/mL
same,zone of inhibition at 5 µg/mL,[2],12 mm
same,zone of inhibition at 2.5 µg/mL,[3],0 mm
same,zone of inhibition at 1.25 µg/mL,[4],7 mm
same,zone of inhibition at 1.25 µg/mL,[5],0 mm
same,zone of inhibition at 1.25 µg/mL,[6],2 mm
same,zone of inhibition at 2.5 µg/mL,[7],13 mm
same,zone of inhibition at 2.5 µg/mL,[8],8 mm
same,zone of inhibition at 5 µg/mL,[9],16 mm
same,zone of inhibition at 1.25 µg/mL,[10],0 mm
same,Activity,[11],80.1%
same,zone of inhibition at 2.5 µg/mL,[12],6 mm
same,Ratio,[13],4.27
same,MIC,[14],1.14 µg/mL
same,zone of inhibition at 5 µg/mL,[15],22 mm
same,zone of inhibition at 5 µg/mL,[16],0 mm
same,zone of inhibition at 1.25 µg/mL,[17],0 mm
same,zone of inhibition at 2.5 µg/mL,[18],12 mm
same,Ratio,[19],4.2
same,zone of inhibition at 1.25 µg/mL,[20],9 mm
same,zone of inhibition at 2.5 µg/mL,[21],0 mm
same,MIC,[22],1.25 µg/mL
same,MIC,[23],0.625 µg/mL
same,zone of inhibition at 5 µg/mL,[24],0 mm
same,zone of inhibition at 2.5 µg/mL,[25],0 mm
same,zone of inhibition at 1.25 µg/mL,[26],4 mm
same,zone of inhibition at 5 µg/mL,[27],14 mm
same,Activity,[28],Active
same,MIC,[29],0.625 µg/mL
same,zone of inhibition at 1.25 µg/mL,[30],5 mm
same,zone of inhibition at 5 µg/mL,[31],18 mm
same,MIC,[32],0.313 µg/mL
same,zone of inhibition at 2.5 µg/mL,[33],6 mm
same,zone of inhibition at 5 µg/mL,[34],7 mm
same,IC50,[35],56.3 µM
same,MIC,[36],0.625 µg/mL
